{
  "source": "ChEMBL document CHEMBL4138058",
  "about": "“Design and synthesis of novel selective estrogen receptor degradation inducers based on the diphenylheptane skeleton” (Medchemcomm, 2017)",
  "key": {"[1]": {"biological_target": "T1, Estrogen receptor (Homo sapiens) (UniProt P03372)", "T1 sequence (whole entry)": "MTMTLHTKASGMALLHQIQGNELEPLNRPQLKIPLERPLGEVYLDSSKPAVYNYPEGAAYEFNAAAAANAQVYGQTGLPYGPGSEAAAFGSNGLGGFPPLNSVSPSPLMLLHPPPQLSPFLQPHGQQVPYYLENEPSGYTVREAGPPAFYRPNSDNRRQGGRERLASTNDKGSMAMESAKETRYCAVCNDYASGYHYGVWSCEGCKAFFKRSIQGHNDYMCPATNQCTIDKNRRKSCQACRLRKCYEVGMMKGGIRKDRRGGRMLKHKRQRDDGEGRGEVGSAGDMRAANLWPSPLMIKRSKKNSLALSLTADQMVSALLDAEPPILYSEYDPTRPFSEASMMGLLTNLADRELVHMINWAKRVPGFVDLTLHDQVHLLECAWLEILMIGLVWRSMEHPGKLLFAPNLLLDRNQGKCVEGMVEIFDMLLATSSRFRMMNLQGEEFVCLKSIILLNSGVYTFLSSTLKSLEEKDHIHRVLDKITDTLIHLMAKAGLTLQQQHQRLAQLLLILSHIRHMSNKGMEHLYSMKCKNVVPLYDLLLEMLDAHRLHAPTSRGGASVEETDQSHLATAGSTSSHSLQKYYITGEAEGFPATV", "test": "Downregulation of ERalpha expression in human MCF7 cells at 1 uM after 6 hrs by Western blot method relative to beta-actin", "type": "cell-based", "procedure,_shortened": "(§1)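 MCF-7 cells kept in DMEM with 10% FBS, kanamycin and 10 μg/mL insulin, then exposed to compounds for 6 h. Lysates made in SDS buffer (0.1 M Tris-HCl pH 8.0, 10% glycerol, 1% SDS), boiled, BCA-normalized and run on SDS-PAGE. Blots probed with anti-ERα, AR, AhR or VDR and β-actin or lamin B. Chemiluminescence quantified as target/loading-protein ratio; means ± S.E., n=3.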"}, "[2]": {"biological_target": "T1, Estrogen receptor (Homo sapiens)", "test": "Downregulation of ERalpha expression in human MCF7 cells at 1 uM after 6 hrs by Western blot method relative to lamin B", "type": "cell-based", "procedure,_shortened": "as §1"}, "[3]": {"biological_target": "T1, Estrogen receptor (Homo sapiens)", "test": "Downregulation of ERalpha expression in human MCF7 cells at 10 uM after 6 hrs by Western blot method relative to lamin B", "type": "cell-based", "procedure,_shortened": "as §1"}, "[4]": {"biological_target": "T2, Androgen receptor (Homo sapiens) (UniProt P10275)", "T2 sequence (whole entry)": "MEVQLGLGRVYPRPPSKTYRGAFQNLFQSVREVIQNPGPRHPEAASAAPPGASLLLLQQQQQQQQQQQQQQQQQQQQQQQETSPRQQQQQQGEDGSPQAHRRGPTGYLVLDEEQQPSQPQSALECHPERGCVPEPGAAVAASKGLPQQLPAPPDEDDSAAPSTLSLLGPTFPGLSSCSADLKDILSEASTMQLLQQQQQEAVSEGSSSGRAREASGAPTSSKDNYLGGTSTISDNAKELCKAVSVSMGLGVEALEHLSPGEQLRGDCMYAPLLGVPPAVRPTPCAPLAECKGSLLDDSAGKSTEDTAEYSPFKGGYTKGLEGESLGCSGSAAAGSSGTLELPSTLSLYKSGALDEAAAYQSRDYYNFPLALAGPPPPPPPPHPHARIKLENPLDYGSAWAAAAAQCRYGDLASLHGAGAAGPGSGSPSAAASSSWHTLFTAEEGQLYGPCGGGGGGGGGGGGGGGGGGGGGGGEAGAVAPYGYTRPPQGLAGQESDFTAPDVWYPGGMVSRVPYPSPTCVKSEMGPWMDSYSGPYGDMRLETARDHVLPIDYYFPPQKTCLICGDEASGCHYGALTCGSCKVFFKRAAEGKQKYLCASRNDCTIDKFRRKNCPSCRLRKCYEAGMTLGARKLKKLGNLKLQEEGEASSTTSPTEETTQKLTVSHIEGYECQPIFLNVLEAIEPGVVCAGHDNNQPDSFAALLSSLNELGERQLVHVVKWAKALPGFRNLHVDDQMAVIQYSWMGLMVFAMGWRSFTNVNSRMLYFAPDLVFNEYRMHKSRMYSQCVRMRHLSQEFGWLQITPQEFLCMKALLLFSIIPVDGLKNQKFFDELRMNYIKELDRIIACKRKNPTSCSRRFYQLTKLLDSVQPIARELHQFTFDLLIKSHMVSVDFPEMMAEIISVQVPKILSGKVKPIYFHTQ", "test": "Downregulation of androgen receptor expression in human MCF7 cells at 1 uM after 6 hrs by Western blot method relative to lamin B", "type": "cell-based", "procedure,_shortened": "as §1"}, "[5]": {"biological_target": "T3, Vitamin D3 receptor (Homo sapiens) (UniProt P11473)", "T3 sequence (whole entry)": "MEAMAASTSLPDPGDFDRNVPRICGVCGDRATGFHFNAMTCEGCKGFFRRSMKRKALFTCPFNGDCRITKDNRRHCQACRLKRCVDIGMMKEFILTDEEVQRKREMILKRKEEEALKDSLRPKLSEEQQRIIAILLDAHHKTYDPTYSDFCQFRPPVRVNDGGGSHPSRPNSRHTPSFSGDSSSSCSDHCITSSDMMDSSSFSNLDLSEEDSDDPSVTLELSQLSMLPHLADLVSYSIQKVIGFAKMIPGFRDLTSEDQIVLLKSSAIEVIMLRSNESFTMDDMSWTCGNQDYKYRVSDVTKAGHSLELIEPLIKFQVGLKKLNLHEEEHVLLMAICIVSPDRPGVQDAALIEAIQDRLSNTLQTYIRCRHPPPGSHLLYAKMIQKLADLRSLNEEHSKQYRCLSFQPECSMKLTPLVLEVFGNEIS", "test": "Downregulation of VDR expression in human MCF7 cells at 1 uM after 6 hrs by Western blot method relative to lamin B", "type": "cell-based", "procedure,_shortened": "as §1"}, "[6]": {"biological_target": "T2, Androgen receptor (Homo sapiens)", "test": "Downregulation of androgen receptor expression in human MCF7 cells at 3 uM after 6 hrs by Western blot method relative to lamin B", "type": "cell-based", "procedure,_shortened": "as §1"}, "[7]": {"biological_target": "T3, Vitamin D3 receptor (Homo sapiens)", "test": "Downregulation of VDR expression in human MCF7 cells at 3 uM after 6 hrs in presence of proteasome inhibitor MG132 by Western blot method relative to lamin B", "type": "cell-based", "procedure,_shortened": "as §1"}, "[8]": {"biological_target": "T4, Estrogen receptor (Homo sapiens, UniProt P03372)", "T4 sequence (P03372 whole entry)": "T1 sequence (whole entry)", "test": "Displacement of Fluormone ES2 Green from full-length untagged human ERalpha expressed in insect cells after 2 hrs by fluorescence polarization assay"}},
  "data": [
    {"compound": "CCCCCCCCCCNCCOc1ccc(C(CCC)(CCC)c2ccc(O)c(C)c2)cc1C", "values": [
      {"measurement": "Activity", "setting": "[1]", "value": 76, "unit": "%"},
      {"measurement": "Activity", "setting": "[2]", "value": "58 to 76", "unit": "%"},
      {"measurement": "Activity", "setting": "[3]", "value": "32 to 44", "unit": "%"},
      {"measurement": "Activity", "setting": "[4]", "value": 94, "unit": "%"},
      {"measurement": "Activity", "setting": "[5]", "value": 100, "unit": "%"},
      {"measurement": "Activity", "setting": "[6]", "value": 106, "unit": "%"},
      {"measurement": "Activity", "setting": "[7]", "value": 83, "unit": "%"},
      {"measurement": "IC50", "setting": "[8]", "value": 4.9, "unit": "nM"}
    ]}
  ]
}
